Test results taken from ChEMBL document CHEMBL5385967, “Nitrogen-containing andrographolide derivatives with multidrug resistance reversal effects in cancer cells” (RSC Med Chem, 2024).

System: not listed separately
Assay: Resistance ratio of IC50 for antiproliferative activity against multidrug resistant mouse L5178Y cells transfected with human ABCB1 to IC50 for antiproliferative activity against mouse L5178Y cells
Assay type: functional
Details: not given
In short: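 RR = IC50(MDR)/IC50(PAR), IC50s from the 72 h MTT assay: 2-fold dilutions from 100 μM, 6 × 10^3 cells/well, triplicate. Collateral sensitivity taken as RR < 0.5; RR < 1 counted as selectivity toward resistant cells.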

| SMILES | Ratio |
| --- | --- |
| C=C1CC[C@@H]2[C@](C)(COC(C)=O)[C@H](OC(C)=O)CC[C@@]2(C)[C@@H]1C[C@H](NNC(=O)c1cccnc1)C1=CCOC1=O | 0.94 |
| C=C1CC[C@@H]2[C@](C)(COC(C)=O)[C@H](OC(C)=O)CC[C@@]2(C)[C@@H]1C[C@H](NNC(=S)Nc1ccccc1F)C1=CCOC1=O | 1.33 |
| C=C1CC[C@@H]2[C@](C)(COC(C)=O)[C@H](OC(C)=O)CC[C@@]2(C)[C@@H]1C[C@H](NNc1ccc(Br)cn1)C1=CCOC1=O | 0.58 |
| C=C1CC[C@@H]2[C@](C)(COC(C)=O)[C@H](OC(C)=O)CC[C@@]2(C)[C@@H]1C[C@H](NNC(=S)NCCN1CCOCC1)C1=CCOC1=O | 0.96 |
| C=C1CC[C@@H]2[C@](C)(COC(C)=O)[C@H](OC(C)=O)CC[C@@]2(C)[C@@H]1C[C@H](NNC(=O)c1ccc(N)cc1)C1=CCOC1=O | 0.44 |
| C=C1CC[C@@H]2[C@](C)(COC(C)=O)[C@H](OC(C)=O)CC[C@@]2(C)[C@@H]1C[C@H](NNC(=O)c1ccc(Cl)cc1)C1=CCOC1=O | 0.64 |

Biological target: T1, ATP-dependent translocase ABCB1 (Homo sapiens, UniProt P08183)
Assay: Modulation of human P-gp transfected in mouse L5178Y cells assessed as change in Rhodamine-123 efflux by measuring fluorescence activity ratio at 0.2 uM pretreated for 10 mins followed by Rhodamine-123 challenge for 20 mins by flow cytometry relative to parental mouse L5178Y cells
Assay type: cell-based
Details: 0.5 h, time 30 min
In short: (§1)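 PAR and MDR cells at 2 × 10^6 cells/mL in serum-free McCoy's 5A. Compound given 10 min at room temperature, then rhodamine-123 (5.2 μM final) for 20 min at 37 °C. Washed twice, resuspended in PBS, mean FL-1 read by flow cytometry. FAR = (MDR treated/untreated)/(PAR treated/untreated). Verapamil 20 μM positive control, DMSO 2% solvent control.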

T1 sequence (P08183 whole entry): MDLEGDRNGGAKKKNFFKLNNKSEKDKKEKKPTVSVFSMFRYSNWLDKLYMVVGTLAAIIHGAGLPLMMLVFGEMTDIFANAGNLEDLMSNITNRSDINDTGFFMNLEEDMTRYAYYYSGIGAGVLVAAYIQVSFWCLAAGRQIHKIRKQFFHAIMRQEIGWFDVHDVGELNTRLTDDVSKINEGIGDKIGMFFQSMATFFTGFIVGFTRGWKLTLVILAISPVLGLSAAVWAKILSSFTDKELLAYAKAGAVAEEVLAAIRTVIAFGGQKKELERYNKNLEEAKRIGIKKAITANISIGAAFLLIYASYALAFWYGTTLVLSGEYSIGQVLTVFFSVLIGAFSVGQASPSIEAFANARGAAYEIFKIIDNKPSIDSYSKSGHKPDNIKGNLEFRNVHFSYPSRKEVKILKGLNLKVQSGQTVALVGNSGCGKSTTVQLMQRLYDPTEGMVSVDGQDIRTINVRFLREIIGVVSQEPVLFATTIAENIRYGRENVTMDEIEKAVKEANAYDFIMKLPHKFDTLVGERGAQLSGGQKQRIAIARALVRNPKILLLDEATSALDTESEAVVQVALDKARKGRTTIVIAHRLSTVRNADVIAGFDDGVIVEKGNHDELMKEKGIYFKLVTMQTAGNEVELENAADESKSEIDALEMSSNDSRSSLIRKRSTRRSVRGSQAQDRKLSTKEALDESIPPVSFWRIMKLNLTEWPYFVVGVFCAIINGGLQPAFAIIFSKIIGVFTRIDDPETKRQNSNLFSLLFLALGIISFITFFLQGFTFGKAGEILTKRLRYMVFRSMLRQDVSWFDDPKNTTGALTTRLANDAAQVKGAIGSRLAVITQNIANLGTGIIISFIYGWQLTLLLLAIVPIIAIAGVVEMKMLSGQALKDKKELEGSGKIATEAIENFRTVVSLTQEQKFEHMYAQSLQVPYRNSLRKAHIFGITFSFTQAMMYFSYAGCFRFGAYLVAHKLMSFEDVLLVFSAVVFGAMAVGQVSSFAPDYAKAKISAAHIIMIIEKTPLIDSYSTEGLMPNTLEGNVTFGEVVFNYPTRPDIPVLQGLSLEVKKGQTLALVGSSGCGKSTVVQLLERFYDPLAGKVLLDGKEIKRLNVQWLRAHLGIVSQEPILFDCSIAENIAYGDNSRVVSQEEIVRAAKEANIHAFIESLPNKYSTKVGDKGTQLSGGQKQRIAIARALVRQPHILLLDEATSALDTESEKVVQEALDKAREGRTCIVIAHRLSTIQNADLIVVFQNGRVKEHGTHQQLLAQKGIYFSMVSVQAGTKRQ

| SMILES | Ratio |
| --- | --- |
| C=C1CC[C@@H]2[C@](C)(COC(C)=O)[C@H](OC(C)=O)CC[C@@]2(C)[C@@H]1C[C@H](NNC(=O)c1cccnc1)C1=CCOC1=O | 0.49 |
| C=C1CC[C@@H]2[C@](C)(COC(C)=O)[C@H](OC(C)=O)CC[C@@]2(C)[C@@H]1C[C@H](NNc1ccc(Br)cn1)C1=CCOC1=O | 2.34 |
| C=C1CC[C@@H]2[C@](C)(COC(C)=O)[C@H](OC(C)=O)CC[C@@]2(C)[C@@H]1C[C@H](NNC(=O)c1ccc(N)cc1)C1=CCOC1=O | 0.48 |
| C=C1CC[C@@H]2[C@](C)(COC(C)=O)[C@H](OC(C)=O)CC[C@@]2(C)[C@@H]1C[C@H](NNC(=O)c1ccc(Cl)cc1)C1=CCOC1=O | 1.56 |

System: L5178Y
Assay: Reversal of multidrug resistance in multidrug resistant mouse L5178Y cells transfected with human ABCB1 assessed as reduction in cell viability incubated for 72 hrs by MTT assay
Assay type: functional, cell-based
Details: not given
In short: (§2)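 Parental L5178Y or human ABCB1-transfected L5178Y MDR subline kept under 60 ng mL−1 colchicine selection; McCoy's 5A, 10% heat-inactivated horse serum, 37 °C. 6 × 10^3 cells/well exposed to 2-fold serial dilutions from 100 μM for 72 h. MTT 4 h, SDS overnight, OD 540/630 nm. Triplicate; IC50 from curve fitting, mean ± SD.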

| SMILES | IC50 [µM] |
| --- | --- |
| C=C1CC[C@@H]2[C@](C)(COC(C)=O)[C@H](OC(C)=O)CC[C@@]2(C)[C@@H]1C[C@H](NNC(=O)c1cccnc1)C1=CCOC1=O | 11.8 |
| C=C1CC[C@@H]2[C@](C)(COC(C)=O)[C@H](OC(C)=O)CC[C@@]2(C)[C@@H]1C[C@H](NNC(=S)Nc1ccccc1F)C1=CCOC1=O | 70 |
| C=C1CC[C@@H]2[C@](C)(COC(C)=O)[C@H](OC(C)=O)CC[C@@]2(C)[C@@H]1C[C@H](NNc1ccc(Br)cn1)C1=CCOC1=O | 12 |
| C=C1CC[C@@H]2[C@](C)(COC(C)=O)[C@H](OC(C)=O)CC[C@@]2(C)[C@@H]1C[C@H](NNC(=S)NCCN1CCOCC1)C1=CCOC1=O | 58.7 |
| C=C1CC[C@@H]2[C@](C)(COC(C)=O)[C@H](OC(C)=O)CC[C@@]2(C)[C@@H]1C[C@H](NNC(=O)c1ccc(N)cc1)C1=CCOC1=O | 5.47 |
| C=C1CC[C@@H]2[C@](C)(COC(C)=O)[C@H](OC(C)=O)CC[C@@]2(C)[C@@H]1C[C@H](NNC(=O)c1ccc(Cl)cc1)C1=CCOC1=O | 9.04 |

System: L5178Y
Assay: Synergistic antiproliferative activity against multidrug resistant mouse L5178Y cells transfected with human ABCB1 assessed as combination index incubated for 72 hrs in presence of doxorubicin by MTT assay
Assay type: functional
Details: not given
In short: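 Checkerboard in MDR cells, 6 × 10^3 cells/well. Doxorubicin in serial dilutions from 8.6 μM, crossed with modifier dilutions whose start level was set from its IC50. 72 h at 37 °C under CO2, growth read by MTT. Curves fitted by the median-effect equation; CI reported at 50% inhibition, mean ± SD.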

| SMILES | CI |
| --- | --- |
| C=C1CC[C@@H]2[C@](C)(COC(C)=O)[C@H](OC(C)=O)CC[C@@]2(C)[C@@H]1C[C@H](NNC(=O)c1cccnc1)C1=CCOC1=O | <1 |
| C=C1CC[C@@H]2[C@](C)(COC(C)=O)[C@H](OC(C)=O)CC[C@@]2(C)[C@@H]1C[C@H](NNc1ccc(Br)cn1)C1=CCOC1=O | 0.21 |
| C=C1CC[C@@H]2[C@](C)(COC(C)=O)[C@H](OC(C)=O)CC[C@@]2(C)[C@@H]1C[C@H](NNC(=O)c1ccc(N)cc1)C1=CCOC1=O | <1 |
| C=C1CC[C@@H]2[C@](C)(COC(C)=O)[C@H](OC(C)=O)CC[C@@]2(C)[C@@H]1C[C@H](NNC(=O)c1ccc(Cl)cc1)C1=CCOC1=O | <1 |

Biological target: T1, ATP-dependent translocase ABCB1
Assay: Modulation of human P-gp transfected in mouse L5178Y cells assessed as change in Rhodamine-123 efflux by measuring fluorescence activity ratio at 2 uM pretreated for 10 mins followed by Rhodamine-123 challenge for 20 mins by flow cytometry relative to parental mouse L5178Y cells
Assay type: cell-based
Details: 0.5 h, time 30 min
In short: as §1

| SMILES | Ratio |
| --- | --- |
| C=C1CC[C@@H]2[C@](C)(COC(C)=O)[C@H](OC(C)=O)CC[C@@]2(C)[C@@H]1C[C@H](NNC(=O)c1cccnc1)C1=CCOC1=O | 0.32 |
| C=C1CC[C@@H]2[C@](C)(COC(C)=O)[C@H](OC(C)=O)CC[C@@]2(C)[C@@H]1C[C@H](NNC(=S)Nc1ccccc1F)C1=CCOC1=O | 1.03 |
| C=C1CC[C@@H]2[C@](C)(COC(C)=O)[C@H](OC(C)=O)CC[C@@]2(C)[C@@H]1C[C@H](NNc1ccc(Br)cn1)C1=CCOC1=O | 16.12 |
| C=C1CC[C@@H]2[C@](C)(COC(C)=O)[C@H](OC(C)=O)CC[C@@]2(C)[C@@H]1C[C@H](NNC(=S)NCCN1CCOCC1)C1=CCOC1=O | 1.37 |
| C=C1CC[C@@H]2[C@](C)(COC(C)=O)[C@H](OC(C)=O)CC[C@@]2(C)[C@@H]1C[C@H](NNC(=O)c1ccc(N)cc1)C1=CCOC1=O | 0.48 |
| C=C1CC[C@@H]2[C@](C)(COC(C)=O)[C@H](OC(C)=O)CC[C@@]2(C)[C@@H]1C[C@H](NNC(=O)c1ccc(Cl)cc1)C1=CCOC1=O | 3.36 |

Biological target: T1, ATP-dependent translocase ABCB1
Assay: Modulation of human P-gp transfected in mouse L5178Y cells assessed as change in Rhodamine-123 efflux by measuring fluorescence activity ratio at 20 uM pretreated for 10 mins followed by Rhodamine-123 challenge for 20 mins by flow cytometry relative to parental mouse L5178Y cells
Assay type: cell-based
Details: 0.5 h, time 30 min

| SMILES | Ratio |
| --- | --- |
| C=C1CC[C@@H]2[C@](C)(COC(C)=O)[C@H](OC(C)=O)CC[C@@]2(C)[C@@H]1C[C@H](NNC(=S)Nc1ccccc1F)C1=CCOC1=O | 79.33 |
| C=C1CC[C@@H]2[C@](C)(COC(C)=O)[C@H](OC(C)=O)CC[C@@]2(C)[C@@H]1C[C@H](NNC(=S)NCCN1CCOCC1)C1=CCOC1=O | 50.23 |

System: L5178Y
Assay: Antiproliferative activity against mouse L5178Y cells assessed as reduction in cell viability incubated for 72 hrs by MTT assay
Assay type: functional, cell-based
Details: not given
In short: as §2

| SMILES | IC50 [µM] |
| --- | --- |
| C=C1CC[C@@H]2[C@](C)(COC(C)=O)[C@H](OC(C)=O)CC[C@@]2(C)[C@@H]1C[C@H](NNC(=O)c1cccnc1)C1=CCOC1=O | 12.5 |
| C=C1CC[C@@H]2[C@](C)(COC(C)=O)[C@H](OC(C)=O)CC[C@@]2(C)[C@@H]1C[C@H](NNC(=S)Nc1ccccc1F)C1=CCOC1=O | 52.6 |
| C=C1CC[C@@H]2[C@](C)(COC(C)=O)[C@H](OC(C)=O)CC[C@@]2(C)[C@@H]1C[C@H](NNc1ccc(Br)cn1)C1=CCOC1=O | 20.6 |
| C=C1CC[C@@H]2[C@](C)(COC(C)=O)[C@H](OC(C)=O)CC[C@@]2(C)[C@@H]1C[C@H](NNC(=S)NCCN1CCOCC1)C1=CCOC1=O | 61.5 |
| C=C1CC[C@@H]2[C@](C)(COC(C)=O)[C@H](OC(C)=O)CC[C@@]2(C)[C@@H]1C[C@H](NNC(=O)c1ccc(N)cc1)C1=CCOC1=O | 12.3 |
| C=C1CC[C@@H]2[C@](C)(COC(C)=O)[C@H](OC(C)=O)CC[C@@]2(C)[C@@H]1C[C@H](NNC(=O)c1ccc(Cl)cc1)C1=CCOC1=O | 14.2 |
